One may read the pKi as the Ki on a negative log10 scale, so that one unit is a factor of ten. The low end stands for a large Ki, the high end for a small Ki.

The text below walks through data of BindingDB's records for doi:10.1021/jm9013482 (Harvard Medical School, 2010).

The experiment deals with Delta-type opioid receptor (Homo sapiens, UniProt P41143). Put plainly: Displacement of [3H]naltrindole from human delta opioid receptor expressed in CHO cells. Summed up: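 CHO cells stably expressing a single human opioid receptor were grown in DMEM with 10% FBS and penicillin/streptomycin at 37 °C in 5% CO2. Their membranes were incubated with radioligand and 12 concentrations of test compound at 25 °C in 50 mM Tris-HCl, pH 7.5.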

The structures appear in SMILES notation. pKi: −log10 of the molar value.

Chain of Delta-type opioid receptor (P41143 whole entry): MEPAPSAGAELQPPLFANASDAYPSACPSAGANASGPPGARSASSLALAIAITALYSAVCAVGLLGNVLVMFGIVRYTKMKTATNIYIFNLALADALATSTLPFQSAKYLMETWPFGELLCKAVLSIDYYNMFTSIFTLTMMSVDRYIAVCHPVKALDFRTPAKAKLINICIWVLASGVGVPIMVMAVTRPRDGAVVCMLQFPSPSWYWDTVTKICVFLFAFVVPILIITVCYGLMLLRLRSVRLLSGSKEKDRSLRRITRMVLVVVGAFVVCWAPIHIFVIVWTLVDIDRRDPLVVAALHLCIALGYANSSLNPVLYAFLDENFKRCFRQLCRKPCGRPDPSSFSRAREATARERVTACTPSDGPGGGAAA

On to `O=C(CCCCC(=O)NCc1cc2c(cc1O)[C@@]13CCCC[C@H]1[C@@H](C2)N(CC1CCC1)CC3)NCc1cc2c(cc1O)[C@@]13CCCC[C@H]1[C@@H](C2)N(CC1CCC1)CC3` [Hexanedioic Acid Bis(17-N-cyclobutylmethyl-3-hydroxymorphinan-2-methyl)amide], for which the negative logarithm of the Ki (pKi) is 6.20.
